Test results as given in paper PMC11969444 (RSC Advances, 2025).

Assays:
[1] = test system: PGLT-induced diabetic rats; assay: Serum hepatic marker enzymes; assay type: in vivo; conditions: 10 mg kg^−1, serum
Procedure, shortened: (§1)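 Rats were given PGLT to induce diabetes and treated with test compounds for 28 days. Blood glucose and body weight were recorded on days 1, 7, 14, 21 and 28. Serum was assayed for TG, total CH, LDL, HDL, SGOT, SGPT and ALP. Groups were normal control, diabetic control and treated, n = 8 per group, shown as mean ± SEM. Treated groups were compared with diabetic control by one-way ANOVA with Dunnett's post hoc test.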

[2] = test system: PGLT-induced diabetic rats; assay: Antihyperlipidemic effects; assay type: in vivo; conditions: 10 mg kg^−1, 28 days
Procedure, shortened: as §1

Effect on body weights = assay type: in vivo, rats
Procedure, shortened: as §1

[3] = test system: PGLT-induced diabetic rats; assay: Blood glucose level in PGLT-induced diabetes; assay type: in vivo
Procedure, shortened: as §1

β-glucosidase = assay: In vitro β-glucosidase inhibitory assay; assay type: biochemical; conditions: read-out: β-Glucosidase IC50 ± SEM; mean ± standard error of the mean
Procedure, shortened: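 β-Glucosidase solution (0.5 U mL−1) was preincubated with test compound at varying concentrations in 0.1 M phosphate buffer, pH 6.9, at 37 °C for 15 min. The reaction was started with 5 mM p-nitrophenyl-β-D-glucopyranoside solution in the same buffer and run at 37 °C for 15 min. It was stopped with 0.2 M sodium carbonate and read at 405 nm. Controls were a sample-free reaction and an enzyme-free blank.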

| SMILES | ALP [1] | SGOT [1] | SGPT [1] | HDL [2] | LDL [2] | TG [2] | Total CH [2] | Body weight (Effect on body weights; 10 mg kg^−1, 1st day) | Body weight (Effect on body weights; 10 mg kg^−1, 7th day) | Body weight (Effect on body weights; 10 mg kg^−1, 14th day) | Body weight (Effect on body weights; 10 mg kg^−1, 21st day) | Body weight (Effect on body weights; 10 mg kg^−1, 28th day) | weight loss (Effect on body weights; day 1 to day 28, PGLT-treated group) | Blood glucose level ([3]; 10 mg kg^−1, 1st day) | Blood glucose level ([3]; 10 mg kg^−1, 7th day) | Blood glucose level ([3]; 10 mg kg^−1, 14th day) | Blood glucose level ([3]; 10 mg kg^−1, 21st day) | Blood glucose level ([3]; 10 mg kg^−1, 28th day, listed as p-Nitrophenyl-β-D-glucopyranoside (PGLT)) | Blood glucose level ([3]; 10 mg kg^−1, 28th day, listed as p-nitrophenyl-β-D-glucopyranoside (PGLT)) | IC50 (β-glucosidase) |
| --- | --- | --- | --- | --- | --- | --- | --- | --- | --- | --- | --- | --- | --- | --- | --- | --- | --- | --- | --- | --- |
| O=[N+]([O-])c1ccc(O[C@@H]2O[C@H](CO)[C@@H](O)[C@H](O)[C@H]2O)cc1 [PGLT, p-nitrophenyl-β-D-glucopyranoside] | 171.04 ± 3.91 IU | 21.39 ± 1.79 IU | 21.17 ± 1.88 IU | 55.72 ± 2.01 mg/dL | 87.58 ± 2.96 mg/dL | 96.36 ± 4.51 mg/dL | 104.73 ± 4.83 mg/dL | 20.16 ± 1.71 | 19.88 ± 1.81 | 20.01 ± 1.61 | 19.70 ± 1.69 | 19.66 ± 1.51 | 2.48% | 402.22 ± 4.97 mg per dL | 229.56 ± 4.80 mg per dL | 154.06 ± 4.59 mg per dL | 119.70 ± 4.87 mg per dL | 102.27 ± 4.31 mg per dL | 102.27 ± 4.31 mg per dL | – |
